A selection: hits, their analogues and other compounds. The true share with any hit is near 1.4%.
ARFGAP1 inhibitor = inhibitors of rat ARFGAP1; Arfgap1-stimulated ARF1 GTP hydrolysis, GDP FP detection; AID 651572; Q62848; actives 0.26% (n = 360,000); inhibition, % at 16.5 µM;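 active = inhibition above a per-plate limit, mean inhibition of low control wells plus 3 SD, cut at about 25% in these data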;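 also: 0% = DMSO wells with enzyme and 100% = wells lacking Arfgap1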
Target sequence (Q62848 1-136 limits assumed): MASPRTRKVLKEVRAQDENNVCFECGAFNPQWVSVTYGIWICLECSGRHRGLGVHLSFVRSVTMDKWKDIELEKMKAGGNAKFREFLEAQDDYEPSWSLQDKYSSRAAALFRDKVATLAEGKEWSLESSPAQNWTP
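Material – truncated rat Arfgap1 GAP domain · Buffer or medium – HEPES-based buffer, pH 7.5 · Reagent – human ARF1(Δ1-17)-GTP substrate · Dosing – 16.5 µM single point, 1.26% DMSO · Schedule – GTP hydrolysis reaction 2 h at 25 °C · Technique – GDP detection by fluorescence polarization · Benchmarks – No-Arfgap1 wells (100%) versus DMSO full-reaction wells (0%) · Repeats – single replicate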
ASAP1 inh = ASAP1 ArfGAP inhibition. actives 0.19% (n = 360,000). Q9ULH1. ASAP1-stimulated ARF1 GTP hydrolysis, GDP FP detection. AID 624377. inhibition, % at 16.5 µM; in the data active = inhibition above about 25%;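 also: 0% = vehicle with enzyme and substrate and 100% = no enzyme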
MsrA inh = inhibitors of bovine MsrA; purified bovine MsrA, absorbance read-out; inhibition, % at 15.5 µM; actives 0.75% (n = 360,000); AID 651718; in the data active = inhibition above about 4.5%;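 also: 0% = vehicle wells with enzyme and 100% = reference inhibitor wells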
MsrA act = bovine methionine sulfoxide reductase A activation | purified bovine MsrA, absorbance read-out | activation, % at 10.6 µM | actives 0.3% (n = 360,000) | AID 602163; in the data active = activation above about 7.5%;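 also: 0% = vehicle and 100% = reference activator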
MsrA act confirm = confirmation of bovine methionine sulfoxide reductase A activators; shares compounds with MsrA act; purified bovine MsrA, absorbance read-out; activation, % at 10.6 µM; actives 12% (n = 1,000); AID 602270; in the data active = activation above about 4%;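 also: enzyme coupled to thioredoxin and thioredoxin reductase with NADPH; 0% = vehicle wells and 100% = reference activator wells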
ASAP1 inh confirm = ASAP1 inhibition confirmed; shares compounds with ASAP1 inh; ASAP1-stimulated Arf1 GTPase, GDP fluorescence polarization; inhibition, % at 16.5 µM; actives 37% (n = 620); AID 624431;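 active = mean inhibition over triplicates exceeds the hit threshold derived for the earlier primary screening run, cut at about 25% in these data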
ARFGAP1 inh conf = rat ARFGAP1 inhibition, confirmed | shares compounds with ARFGAP1 inhibitor | ARFGAP1-stimulated ARF1 GTP hydrolysis, GDP tracer FP | actives 30% (n = 890) | inhibition, % at 16.5 µM;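 active = average inhibition over triplicates above the hit cutoff set in the earlier primary screen, cut at about 25% in these data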;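 also: 0% = Arfgap1 plus ARF1-GTP with DMSO and 100% = wells lacking Arfgap1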
Target sequence (Q62848 whole entry, looked up): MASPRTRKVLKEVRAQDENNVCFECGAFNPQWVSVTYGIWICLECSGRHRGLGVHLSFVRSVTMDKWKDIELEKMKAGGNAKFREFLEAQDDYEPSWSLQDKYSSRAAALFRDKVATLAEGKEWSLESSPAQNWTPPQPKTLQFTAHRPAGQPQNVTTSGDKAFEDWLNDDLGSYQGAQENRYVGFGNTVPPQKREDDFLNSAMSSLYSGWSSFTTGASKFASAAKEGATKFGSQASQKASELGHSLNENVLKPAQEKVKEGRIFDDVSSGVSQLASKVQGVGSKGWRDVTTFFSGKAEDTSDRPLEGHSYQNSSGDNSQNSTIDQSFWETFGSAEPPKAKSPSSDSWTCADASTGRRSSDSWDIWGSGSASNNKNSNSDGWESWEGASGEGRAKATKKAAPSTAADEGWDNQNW
An asterisk follows results filed as active; x = no result shown.

SMILES | ARFGAP1 inhibitor | ASAP1 inh | MsrA inh | MsrA act | others
C=C1C(=O)[C@@]23C[C@H]4[C@@H]5[C@@]6(C)CCC[C@@]57[C@@H]2[C@@H](O)[C@@H]1C[C@H]3[C@H]7N4C6 | -15 | 4 | 0 | 26* | MsrA act confirm=17*
C[C@]12CC[C@@H](O)C[C@@H]1CC[C@@H]1[C@@H]2CC[C@]2(C)C(=O)[C@H](O)C[C@@H]12 | x | x | x | 19* | MsrA act confirm=-1
CC[C@]12CCN(CC3(O)CC3)C(Cc3ccc(O)cc31)C2(C)C | 10 | 10 | -1 | x
Clc1ccc(C(c2ccc(Cl)cc2)n2cc[n+](CC(OCc3ccc(Cl)cc3Cl)c3ccc(Cl)cc3Cl)c2)cc1 (stereo not given) | 28* | 20 | 0 | 1 | ARFGAP1 inh conf=81*
Brc1ccc2c(c1)-n1nncc1CNC2 | 4 | 2 | 0 | x
CC(C)c1cccc(C(C)C)c1OCCn1ccnc1 | 10 | -2 | 0 | 14* | MsrA act confirm=-2
COc1cccc(-c2ccc3c(c2)C2c4cnnn4-c4ccccc4C(=O)N2CC3)c1 (stereo not given) | -8 | 6 | 2 | x
Cc1nc2c(=O)n(C)c(=O)nc-2n(C)n1 | -7 | -3 | 0 | 18* | MsrA act confirm=13*
CCn1nc(-c2ccccc2)nc2c(=O)n(C)c(=O)nc1-2 | x | x | x | 37*
c1ccc(-c2nc3ccccc3nc2-c2ccc(CN3CCC(n4nnc5ccccc54)CC3)cc2)cc1 | 9 | 3 | 2 | x
CC(C)S(=O)(=O)N1Cc2ccc(Br)cc2-n2nncc2C1 | 5 | 12 | 1 | x
CN(C)c1ccc(/C=C/C=C2/C(=O)NC(=O)N(c3ccccc3)C2=O)cc1 | 5 | 28* | -1 | -8
Fc1ccc2nc(-c3ccc(CN4CCC(n5nnc6ccccc65)CC4)cc3)c(-c3ccccc3)nc2c1 | 0 | -16 | 2 | x
O=C1C(=O)c2ccccc2-c2ccccc21 | -9 | -18 | 0 | 49*
CCSc1nnc(C(N)Cc2ccccc2)o1 (stereo not given) | -3 | 29* | -1 | -4 | ASAP1 inh confirm=-2
COc1ccc(OC(=O)N(C)C[C@H]2OCc3cnnn3CCCC(=O)N([C@@H](C)CO)C[C@@H]2C)cc1 | -3 | -16 | 0 | x
O=C(Nc1ccc(Cl)c(Cl)c1)c1ccco1 | 17 | 16 | -1 | -2
COC(=O)C1CC(OC(C)=O)C(=O)[C@H]2C1(C)CC[C@H]1C(=O)OC(c3ccoc3)CC12C (stereo not given in full) | 8 | 1 | -1 | x
O=C(NCCN1CCC2(CC1)C(=O)NCN2c1ccccc1)c1ccc(Cl)cc1 | -2 | -7 | -1 | x
O=C(c1ccccc1)N1Cc2cc(Br)ccc2-n2nncc2C1 | -4 | -3 | -1 | x
O=c1c2ccccc2[se]n1-c1ccccc1 | 6 | 18 | 0 | 20*
COc1ccc(-[n+]2c(-c3ccccc3)cc(-c3ccc(C)cc3)cc2-c2ccccc2)cc1 | 0 | -4 | 3 | -2
CCOC(=O)c1c(N)n(CCCOC(=O)c2ccco2)c2nc3ccccc3nc12 | 0 | -1 | 1 | 11* | MsrA act confirm=1
Cc1ccc(-n2c(O)c(/C=N/N3CCCCC3c3cccnc3)c(=O)[nH]c2=S)cc1 (stereo not given) | 0 | 7 | 4.5* | -15
c1ccc2[nH]c(CCNC3CCCCC3)nc2c1 | 7 | 9 | 0 | 7.8* | MsrA act confirm=-1
SMILES | ARFGAP1 inhibitor | ASAP1 inh | MsrA inh | MsrA act | others
c1ccc2c(CCNC3CCCCC3)c[nH]c2c1 | 6 | -1 | 0 | -3
CCOC(=O)c1c(NS(=O)(=O)c2ccccc2)n(CCCOC)c2nc3ccccc3nc12 | 34* | 4 | 3 | -13 | ARFGAP1 inh conf=-10
Cc1ccc(/C=C2\C(=O)NC(=O)N(Cc3ccccc3Cl)C2=O)o1 | 2 | 28* | 1 | 0 | ASAP1 inh confirm=8
CCCCn1c(O)c(/C=N/N2CCCCC2c2cccnc2)c(=O)[nH]c1=S (stereo not given) | 16 | 5 | 1 | -4
CC(C)OC(=O)C1C(c2ccc(I)cc2)CC2CCC1N2C (stereo not given) | 7 | 4 | -1 | x
COc1ccc(/C=C/C(=O)NC(=S)N2C[C@H]3C[C@H](C2)c2cccc(=O)n2C3)cc1 | -10 | -2 | 2 | -8
C[n+]1c2ccccc2nc2ccc(NCCO)cc21 | -3 | -10 | 0 | 59* | MsrA act confirm=51*
Cc1cc(N2CCNC[C@H]2C)ccc1N1CC[C@H](O)C1 | 0 | -2 | 0 | x
CN1C[C@H](O)[C@H]2C[C@@H]1c1ccccc1O2 | 4 | 8 | 2 | x
O=C(O)c1cccc(NC(=O)N2C[C@H]3C[C@@H](C2)c2cccc(=O)n2C3)c1 | 3 | 0 | -1 | 8.9* | MsrA act confirm=-3
CNc1ccc2nc3ccccc3[n+](C)c2c1 | 8 | -1 | -1 | 92* | MsrA act confirm=74*
Cc1ccccc1-n1c(O)c(/C=N/Nc2nc3c(c(=O)n(C)c(=O)n3C)n2C)c(=O)[nH]c1=S | 26* | 1 | 2 | -6 | ARFGAP1 inh conf=4
OC12Oc3ccccc3C=C1N1CCC2CC1 (stereo not given) | 25* | -5 | 0 | -2 | ARFGAP1 inh conf=4
COc1ccc(-c2cc(-c3ccccc3)[n+](C)c(-c3ccccc3)c2)cc1 | 6 | -1 | 4.8* | -4
COc1ccc(C(=O)NC(=S)N2C[C@H]3C[C@H](C2)c2cccc(=O)n2C3)cc1 | 34* | 3 | 1 | -6 | ARFGAP1 inh conf=7
O=C1NC(=O)C(Sc2ccccc2[N+](=O)[O-])C(=O)N1 | 22 | 42* | -1 | 1
O=C(NCCN1CCC2(CC1)C(=O)NCN2c1ccccc1)c1ccc2ccccc2c1 | 10 | -3 | 0 | x
CCSc1nnc([C@@H](N)Cc2ccccc2)o1 | 5 | 1 | -2 | -3
CC(=O)C1=C(C)OC2=C(C(=O)CCC2)[C@@]12C(=O)N(C)c1ccccc12 | 3 | -3 | 0 | x
Clc1ccc(COC(Cn2ccnc2)c2ccc(Cl)cc2Cl)cc1 (stereo not given) | 1 | -9 | -1 | 2
O=C1NC(=O)C(Nc2ccc(Cl)c(Cl)c2)C(=O)N1 | 14 | 47* | 3 | 1
Cc1ccccc1[N+](=O)[O-] | 2 | 3 | 0 | -3
COC(=O)C1=C(c2ccc(OC(F)(F)F)cc2)C[C@@H]2CC[C@H]1N2C(=O)NCc1ccco1 | 4 | 4 | 0 | x
COP(=O)(OC)C(NC(C)=O)C(Cl)(Cl)Cl (stereo not given) | 14 | 26* | 1 | -9 | ASAP1 inh confirm=4
CN(c1ccc(OCC(=O)N2CCN(C/C=C/c3ccccc3)CC2)cc1)S(=O)(=O)c1cccs1 | 27* | -12 | -1 | -4 | ARFGAP1 inh conf=4
c1ccc(Cn2ccnc2)cc1 | -14 | 2 | -1 | -2
CN1CC[C@@H]2CN[C@H](c3ccccc3)C[C@@H]21 | -9 | -4 | 2 | x
